ChEMBL document CHEMBL5104186, “Structure-Activity Relationship and Neuroprotective Activity of 1,5-Dihydro-2H-naphtho[1,2-b][1,4]diazepine-2,4(3H)-diones as P2X4 Receptor Antagonists” (J Med Chem, 2022)
Activity calls are given as the source filed them. The rule behind the calls is not given here.

Tests used:
[1] = target: T1, P2X purinoceptor 1 (Homo sapiens) (UniProt P51575); assay: Antagonist activity at human P2X1R transfected in CHO-K1 cells at 30 uM preincubated for 30 mins followed by alpha,beta-meATP addition by […] based assay relative to control; format: cell-based; design: scale not given: the % may be the effect or the level left
T1 sequence (whole entry): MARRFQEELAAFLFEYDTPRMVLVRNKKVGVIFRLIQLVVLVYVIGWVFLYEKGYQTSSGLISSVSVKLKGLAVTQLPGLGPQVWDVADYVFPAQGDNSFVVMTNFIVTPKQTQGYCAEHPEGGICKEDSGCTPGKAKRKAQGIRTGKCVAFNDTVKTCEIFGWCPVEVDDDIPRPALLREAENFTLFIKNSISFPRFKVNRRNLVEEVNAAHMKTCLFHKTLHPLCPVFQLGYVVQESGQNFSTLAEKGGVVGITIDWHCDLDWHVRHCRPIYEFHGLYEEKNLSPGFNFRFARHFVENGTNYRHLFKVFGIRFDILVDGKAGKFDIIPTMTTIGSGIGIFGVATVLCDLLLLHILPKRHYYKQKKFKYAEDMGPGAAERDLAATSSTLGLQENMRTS

[2] = target: P2X2/P2X3 heterotrimeric receptor (Homo sapiens) (UniProt Q9UBL9+P56373); assay: Antagonist activity at human P2X2/3R transfected in CHO-K1 cells at 30 uM preincubated for 30 mins followed by alpha,beta-meATP addition by fluorescence based assay relative to control; format: cell-based; design: scale not given: the % may be the effect or the level left
[3] = target: T2, P2X purinoceptor 4 (Homo sapiens) (UniProt Q99571); assay: Antagonist activity at human P2X4R transfected in HEK293 cells at 30 uM preincubated for 30 mins followed by CTP addition by fluorescence based assay relative to control; format: cell-based; design: scale not given: the % may be the effect or the level left
T2 sequence (whole entry): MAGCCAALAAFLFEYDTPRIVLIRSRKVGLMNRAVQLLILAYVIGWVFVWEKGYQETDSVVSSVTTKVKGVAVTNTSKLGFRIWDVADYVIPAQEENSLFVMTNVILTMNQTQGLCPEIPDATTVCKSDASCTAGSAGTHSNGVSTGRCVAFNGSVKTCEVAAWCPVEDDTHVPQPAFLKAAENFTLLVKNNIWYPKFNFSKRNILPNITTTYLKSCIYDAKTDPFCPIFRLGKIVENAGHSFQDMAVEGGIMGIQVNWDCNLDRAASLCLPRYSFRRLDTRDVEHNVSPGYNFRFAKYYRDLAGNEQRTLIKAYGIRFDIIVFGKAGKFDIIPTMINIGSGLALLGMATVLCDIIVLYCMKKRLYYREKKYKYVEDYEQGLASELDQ

[4] = target: T3, P2X purinoceptor 3 (Homo sapiens) (UniProt P56373); assay: Antagonist activity at human P2X3R transfected in CHO-K1 cells at 30 uM preincubated for 30 mins followed by alpha,beta-meATP addition by fluorescence based assay relative to control; format: cell-based; design: scale not given: the % may be the effect or the level left
T3 sequence (whole entry): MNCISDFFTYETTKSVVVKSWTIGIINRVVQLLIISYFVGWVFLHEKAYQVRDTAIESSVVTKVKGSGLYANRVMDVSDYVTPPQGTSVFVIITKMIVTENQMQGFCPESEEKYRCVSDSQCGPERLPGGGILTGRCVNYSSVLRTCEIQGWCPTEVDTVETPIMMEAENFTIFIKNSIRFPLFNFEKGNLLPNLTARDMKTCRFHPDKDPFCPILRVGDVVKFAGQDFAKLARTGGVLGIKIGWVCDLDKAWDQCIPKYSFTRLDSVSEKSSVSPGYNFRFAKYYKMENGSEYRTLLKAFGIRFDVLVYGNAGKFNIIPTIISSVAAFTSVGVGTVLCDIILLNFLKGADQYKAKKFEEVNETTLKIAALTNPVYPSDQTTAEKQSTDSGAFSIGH

P2X purinoceptor 4 = target: T4, P2X purinoceptor 4 (Homo sapiens, UniProt Q99571); assay: Antagonist activity at human P2X4R transfected in HEK293 cells preincubated for 30 mins followed by CTP addition by fluorescence based assay; format: cell-based
T4 sequence (Q99571 whole entry): T2 sequence (whole entry)

MDM [5] = assay: Inhibition of ATP-induced calcium influx in human monocytes derived macrophages preincubated for 15 mins followed by ATP addition and measured upto 4 mins by laser scanning confocal microscopic analysis; format: functional, cell-based; conditions: dose 0.6-3 µM, time <= 19.0 min, DDE = dose-dependent effect
Summary of the method: (§1)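 Monocytes matured into macrophages with GM-CSF (5 ng/mL) for 5–7 days, then seeded 10^4 cells/dish for ≥24 h. Calbryte 590 AM loaded for 60 min in HBSS/HEPES. Cells pretreated 15 min with 0–3 μM compound, then 50 μM ATP added; confocal images taken every 6 s for up to 4 min. Read-out is peak cytosolic Ca2+ amplitude (F/F0). Mean ± SEM; ANOVA with Tukey.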

Mus musculus [6] = assay: Neuroprotective activity in Wild type C57B/6 mouse model of middle cerebral artery occlusion assessed as reduction in tissue atrophy at […] administered for 3 days measured after 35 days by CV staining based assay; format: functional, organism-based; conditions: time 3.0 day
Mus musculus [7] = assay: Neuroprotective activity in Wild type C57B/6 mouse model of middle cerebral artery occlusion assessed as reduction in infract damage at […] administered for 3 days by TTC staining based assay; format: functional, organism-based; conditions: time 3.0 day
D(3) dopamine receptor = D(3) dopamine receptor (Homo sapiens, UniProt P35462); assay: Binding affinity to human D3 dopamine receptor
Summary of the method: (§2)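 Off-target radioligand binding was run by the NIMH Psychoactive Drug Screening Program across 45 receptors, channels and transporters. Ki in nM, given as mean ± SEM.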

[8] = Effect on locomotor activity in C57B/6 mouse model of middle cerebral artery occlusion at 1.5 to 3 mg/kg/day measured over 4 weeks after stroke by open field test; format: toxicity, organism-based; conditions: in vivo, 672 h, dose 1.5-3 mg/kg/day
Summary of the method: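 C57B/6 mice underwent MCAO and received a subcutaneous Alzet minipump (vehicle 1× PBS) at reperfusion, delivering compound for 3 days. Open-field test: 10 min exploration of a 16″ acrylic box at several time points; total beam breaks recorded. Mean ± S.D.; n = 8–15/group, both sexes.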

Mus musculus [9] = assay: Neuroprotective activity in Wild type C57B/6 mouse model of middle cerebral artery occlusion assessed as reduction in cortical infract volume at […] administered for 3 days; format: functional, organism-based; conditions: time 3.0 day
Mus musculus [10] = assay: Neuroprotective activity in Wild type C57B/6 mouse model of middle cerebral artery occlusion assessed as reduction in hemispheric infract size at 0.5 to 3 mg/kg/day administered for 3 days; format: functional, organism-based; conditions: dose 0.5-3 mg/kg/day, time 3.0 day
Summary of the method: (§3)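 C57B/6 mice (8–12-week-old males; 12–13-month-old mice in one study) underwent MCAO (filament, laser Doppler confirmation, 37 °C). At reperfusion a subcutaneous Alzet pump was implanted, giving 0.5–3.0 or 5.0 mg/kg/day for 3 days; vehicle was PBS. At day 3, TTC-stained coronal sections were scored blind, with edema-corrected (Swanson) infarct volume as % of contralateral. Mean ± S.D.; n = 5–6.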

[11] = target: T5, 5-hydroxytryptamine receptor 2C (Homo sapiens, UniProt P28335); assay: Binding affinity to human 5HT2C serotonin receptor; summary of the method: as §2
T5 sequence (P28335 whole entry): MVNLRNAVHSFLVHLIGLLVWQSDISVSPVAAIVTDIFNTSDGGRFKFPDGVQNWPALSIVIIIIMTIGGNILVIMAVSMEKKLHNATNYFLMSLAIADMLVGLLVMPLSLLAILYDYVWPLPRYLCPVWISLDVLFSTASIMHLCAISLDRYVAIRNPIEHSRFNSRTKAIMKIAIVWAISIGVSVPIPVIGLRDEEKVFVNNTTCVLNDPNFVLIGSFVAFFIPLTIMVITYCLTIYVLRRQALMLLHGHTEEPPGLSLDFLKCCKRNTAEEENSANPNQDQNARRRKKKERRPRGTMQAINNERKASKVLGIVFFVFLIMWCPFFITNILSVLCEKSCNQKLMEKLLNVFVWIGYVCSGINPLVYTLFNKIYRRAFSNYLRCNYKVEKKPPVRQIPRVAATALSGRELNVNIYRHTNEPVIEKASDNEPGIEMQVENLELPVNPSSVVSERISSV

MDM [12] = assay: Inhibition of ATP-induced calcium influx in human monocytes derived macrophages assessed as decrease in calcium altitude at 0.6 uM preincubated for 15 mins followed by ATP addition and measured upto 4 mins by laser scanning confocal microscopic analysis; format: functional, cell-based; conditions: time <= 19.0 min; summary of the method: as §1
Mus musculus [13] = assay: Improvement in learning and memory in C57B/6 mouse model of middle cerebral artery occlusion at 3 mg/kg measured after 4 weeks post stroke by NORT; format: functional, organism-based
Summary of the method: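 Middle-aged C57B/6 mice (both sexes) underwent MCAO and received a 3-day subcutaneous minipump infusion from reperfusion (vehicle PBS). NORT was run 4 weeks post-stroke: 1 h acclimatisation, 10 min habituation, 10 min trial with two identical objects, then a test 24 h later with one novel object. Discrimination index = (TN − TF)/(TN + TF). One-way ANOVA with Tukey; n = 5–11/group.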

Mus musculus [14] = assay: Neuroprotective activity in Wild type C57B/6 mouse model of middle cerebral artery occlusion assessed as reduction in hemispheric infract size at 5 mg/kg/day administered for 3 days; format: functional, organism-based; conditions: time 3.0 day; summary of the method: as §3

Chain of D(3) dopamine receptor (P35462 whole entry): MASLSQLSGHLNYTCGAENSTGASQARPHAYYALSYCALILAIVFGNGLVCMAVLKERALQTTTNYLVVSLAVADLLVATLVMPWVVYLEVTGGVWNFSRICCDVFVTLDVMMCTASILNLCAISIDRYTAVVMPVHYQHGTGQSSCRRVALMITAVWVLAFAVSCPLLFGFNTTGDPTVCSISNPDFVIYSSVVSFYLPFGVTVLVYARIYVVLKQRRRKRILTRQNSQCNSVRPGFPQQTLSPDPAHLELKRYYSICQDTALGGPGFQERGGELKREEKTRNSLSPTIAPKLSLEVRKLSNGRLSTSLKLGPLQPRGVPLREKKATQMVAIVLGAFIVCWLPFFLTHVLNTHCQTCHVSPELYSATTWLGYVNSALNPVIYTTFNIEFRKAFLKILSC

CCCCC#Cc1cc2c(c3ccccc13)NC(=O)CC(=O)N2c1cccc(-c2noc(=S)[nH]2)c1
Activity [1]: 16%
Activity [2]: 1%
Activity [3]: 15%
Activity [4]: 18%

O=C1CC(=O)N(c2cccc(-c3noc(=S)[nH]3)c2)c2cc(C#Cc3ccccc3)c3ccccc3c2N1
Activity [1]: 14%
Activity [2]: 5%
Activity [3]: -4%
Activity [4]: 7%

O=C1CC(=O)N(c2cccc(-c3noc(=S)[nH]3)c2)c2cc(C#Cc3cccnc3)c3ccccc3c2N1
Activity [1]: 9%
Activity [2]: 13%
Activity [3]: 34%
Activity [4]: 9%

CC(=O)NCc1ccc2ccc3c(c2c1)NC(=O)CC(=O)N3c1cccc(-c2noc(=S)[nH]2)c1
Activity [1]: 26%
Activity [2]: -5%
Activity [3]: 16%
Activity [4]: 9%

O=C1CC(=O)N(c2cc(-c3noc(=S)[nH]3)ccn2)c2ccc3ccccc3c2N1
Activity [1]: 18%
Activity [2]: -6%
Activity [4]: 18%

[N-]=[N+]=NCc1ccc2ccc3c(c2c1)NC(=O)CC(=O)N3c1cccc(-c2noc(=S)[nH]2)c1
Activity [1]: 8%
Activity [2]: 4%
Activity [3]: 6%
Activity [4]: 13%

CCc1cc2c(c3ccccc13)NC(=O)CC(=O)N2c1cccc(-c2noc(=S)[nH]2)c1
Activity [1]: 6%
Activity [2]: 10%
Activity [4]: 6%

Cc1cc(-c2noc(=S)[nH]2)cc(N2C(=O)CC(=O)Nc3c2ccc2ccccc32)c1
Activity [1]: 16%
Activity [2]: 5%
Activity [4]: 12%

NCc1ccc2ccc3c(c2c1)NC(=O)CC(=O)N3c1cccc(-c2noc(=S)[nH]2)c1
Activity [1]: 8%
Activity [2]: 0%
Activity [3]: 9%
Activity [4]: 9%

[N-]=[N+]=NCc1ccc2c(Br)cc3c(c2c1)NC(=O)CC(=O)N3c1cccc(-c2noc(=S)[nH]2)c1
Activity [1]: -13%
Activity [2]: -4%
Activity [3]: 8%
Activity [4]: 15%

[N-]=[N+]=NCc1ccc2c3c(ccc2c1)N(c1cccc(-c2noc(=S)[nH]2)c1)C(=O)CC(=O)N3
IC50 (P2X purinoceptor 4): 21.3 µM
Activity [1]: -5%
Activity [2]: 2%
Activity [4]: 0%

O=C1CC(=O)N(c2cncc(-c3noc(=S)[nH]3)c2)c2ccc3ccccc3c2N1
Activity [1]: 15%
Activity [2]: 25%
Activity [4]: 6%

Cc1ccc2c(Br)cc3c(c2c1)NC(=O)CC(=O)N3c1cccc(-c2noc(=S)[nH]2)c1
IC50 (P2X purinoceptor 4): 11.8 µM
Activity [1]: -2%
Activity [2]: -5%
Activity [4]: 17%

O=C1CC(=O)N(c2cccc(-c3noc(=S)[nH]3)c2)c2cc(-c3ccccc3)c3ccccc3c2N1
IC50 (P2X purinoceptor 4): 20.7 µM
Activity [1]: 14%
Activity [2]: 10%
Activity [4]: 11%

O=C1CC(=O)N(c2cccc(-c3noc(=S)[nH]3)n2)c2ccc3ccccc3c2N1
Activity [1]: 31%
Activity [2]: 15%
Activity [4]: 17%

CCN(CC)CC.O=C1CC(=O)N(c2ccnc(-c3noc(=S)[nH]3)c2)c2ccc3ccccc3c2N1
inhibition (MDM [5]): Dde
Activity (Mus musculus [6]): Active
Activity (Mus musculus [7]): Active
Ki (D(3) dopamine receptor): 0.00077 µM
Activity [8]: Non-Toxic
Activity (Mus musculus [9]): Active
Activity (Mus musculus [10]): Active
Ki [11]: 0.006 µM
inhibition (MDM [12]): Active
Activity (Mus musculus [13]): Active

Cc1ccc2c3c(ccc2c1)N(c1cccc(-c2noc(=S)[nH]2)c1)C(=O)CC(=O)N3
Activity (Mus musculus [14]): Active
